Measured values taken from ChEMBL document CHEMBL3259642, “Design and synthesis of novel 2-phenyl-5-(1,3-diphenyl-1H-pyrazol-4-yl)-1,3,4-oxadiazoles as selective COX-2 inhibitors with potent anti-inflammatory activity” (Eur J Med Chem, 2014).

Molecular target: T1, Prostaglandin G/H synthase 1 (Ovis aries, UniProt P05979)
T1 sequence (P05979 whole entry): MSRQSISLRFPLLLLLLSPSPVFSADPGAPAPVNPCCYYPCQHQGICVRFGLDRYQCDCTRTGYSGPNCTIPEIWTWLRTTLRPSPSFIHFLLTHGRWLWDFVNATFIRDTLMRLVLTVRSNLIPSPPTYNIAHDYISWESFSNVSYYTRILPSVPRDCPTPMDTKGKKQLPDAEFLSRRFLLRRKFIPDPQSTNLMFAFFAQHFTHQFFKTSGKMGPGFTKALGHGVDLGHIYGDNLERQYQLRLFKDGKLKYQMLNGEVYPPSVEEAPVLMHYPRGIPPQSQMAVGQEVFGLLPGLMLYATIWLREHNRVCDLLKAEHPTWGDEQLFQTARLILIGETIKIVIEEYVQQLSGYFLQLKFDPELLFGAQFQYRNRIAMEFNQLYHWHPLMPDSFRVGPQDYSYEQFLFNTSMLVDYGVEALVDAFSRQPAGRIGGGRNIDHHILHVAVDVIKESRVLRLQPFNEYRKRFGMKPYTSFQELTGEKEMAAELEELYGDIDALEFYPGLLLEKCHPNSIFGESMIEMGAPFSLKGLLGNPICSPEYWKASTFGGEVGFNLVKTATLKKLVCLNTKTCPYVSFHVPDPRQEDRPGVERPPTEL
Assay: Inhibition of ovine COX1 after 2 mins by EIA
Conditions: not given

Compound | IC50
COc1ccc(-c2nn(-c3ccccc3)cc2-c2nnc(-c3ccc(Cl)cc3)o2)cc1 | > 100 µM
Brc1ccc(-c2nn(-c3ccccc3)cc2-c2nnc(-c3ccccc3)o2)cc1 | > 100 µM
O=[N+]([O-])c1ccc(-c2nn(-c3ccccc3)cc2-c2nnc(-c3ccncc3)o2)cc1 | > 100 µM
Cc1ccc(-c2nn(-c3ccccc3)cc2-c2nnc(-c3ccncc3)o2)cc1 | > 100 µM
Clc1ccc(-c2nnc(-c3cn(-c4ccccc4)nc3-c3ccccc3)o2)cc1 | > 100 µM
Clc1ccc(-c2nnc(-c3cn(-c4ccccc4)nc3-c3ccc(Br)cc3)o2)cc1 | > 100 µM
c1ccc(-c2nnc(-c3cn(-c4ccccc4)nc3-c3ccccc3)o2)cc1 | > 100 µM
Fc1ccc(-c2nn(-c3ccccc3)cc2-c2nnc(-c3ccncc3)o2)cc1 | > 100 µM
Clc1ccc(-c2nn(-c3ccccc3)cc2-c2nnc(-c3ccncc3)o2)cc1 | > 100 µM
c1ccc(-c2nn(-c3ccccc3)cc2-c2nnc(-c3ccncc3)o2)cc1 | > 100 µM
Fc1ccc(-c2nn(-c3ccccc3)cc2-c2nnc(-c3ccccc3)o2)cc1 | > 100 µM
O=[N+]([O-])c1ccc(-c2nn(-c3ccccc3)cc2-c2nnc(-c3ccc(Cl)cc3)o2)cc1 | > 100 µM
COc1ccc(-c2nn(-c3ccccc3)cc2-c2nnc(-c3ccncc3)o2)cc1 | > 100 µM
Clc1ccc(-c2nn(-c3ccccc3)cc2-c2nnc(-c3ccccc3)o2)cc1 | > 100 µM
Fc1ccc(-c2nn(-c3ccccc3)cc2-c2nnc(-c3ccc(Cl)cc3)o2)cc1 | > 100 µM
Clc1ccc(-c2nnc(-c3cn(-c4ccccc4)nc3-c3ccc(Cl)cc3)o2)cc1 | > 100 µM
Cc1ccc(-c2nn(-c3ccccc3)cc2-c2nnc(-c3ccccc3)o2)cc1 | > 100 µM
O=[N+]([O-])c1ccc(-c2nn(-c3ccccc3)cc2-c2nnc(-c3ccccc3)o2)cc1 | > 100 µM
Cc1ccc(-c2nn(-c3ccccc3)cc2-c2nnc(-c3ccc(Cl)cc3)o2)cc1 | > 100 µM
COc1ccc(-c2nn(-c3ccccc3)cc2-c2nnc(-c3ccccc3)o2)cc1 | > 100 µM
Brc1ccc(-c2nn(-c3ccccc3)cc2-c2nnc(-c3ccncc3)o2)cc1 | > 100 µM

Molecular target: T2, Prostaglandin G/H synthase 2 (Homo sapiens, UniProt P35354)
T2 sequence (P35354 whole entry): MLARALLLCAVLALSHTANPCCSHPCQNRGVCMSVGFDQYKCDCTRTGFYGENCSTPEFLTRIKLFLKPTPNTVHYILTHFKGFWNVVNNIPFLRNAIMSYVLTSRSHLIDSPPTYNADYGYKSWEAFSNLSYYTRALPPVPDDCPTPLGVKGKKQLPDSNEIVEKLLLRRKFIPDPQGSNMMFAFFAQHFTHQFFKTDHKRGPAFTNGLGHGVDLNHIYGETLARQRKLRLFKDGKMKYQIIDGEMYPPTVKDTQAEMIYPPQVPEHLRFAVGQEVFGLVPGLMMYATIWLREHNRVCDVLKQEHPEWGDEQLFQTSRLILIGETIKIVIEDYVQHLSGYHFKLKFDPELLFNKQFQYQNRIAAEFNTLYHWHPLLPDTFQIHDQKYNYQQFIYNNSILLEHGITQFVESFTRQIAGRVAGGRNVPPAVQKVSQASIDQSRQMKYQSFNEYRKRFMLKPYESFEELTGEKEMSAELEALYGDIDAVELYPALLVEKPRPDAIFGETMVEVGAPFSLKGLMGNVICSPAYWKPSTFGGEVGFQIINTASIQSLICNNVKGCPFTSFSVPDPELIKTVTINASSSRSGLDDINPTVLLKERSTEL
Assay: Inhibition of human recombinant COX2 after 2 mins by EIA
Conditions: not given

Compound | IC50
COc1ccc(-c2nn(-c3ccccc3)cc2-c2nnc(-c3ccc(Cl)cc3)o2)cc1 | 67 µM
Brc1ccc(-c2nn(-c3ccccc3)cc2-c2nnc(-c3ccccc3)o2)cc1 | > 100 µM
O=[N+]([O-])c1ccc(-c2nn(-c3ccccc3)cc2-c2nnc(-c3ccncc3)o2)cc1 | 0.5 µM
Cc1ccc(-c2nn(-c3ccccc3)cc2-c2nnc(-c3ccncc3)o2)cc1 | 53 µM
Clc1ccc(-c2nnc(-c3cn(-c4ccccc4)nc3-c3ccccc3)o2)cc1 | 38 µM
Clc1ccc(-c2nnc(-c3cn(-c4ccccc4)nc3-c3ccc(Br)cc3)o2)cc1 | 50 µM
c1ccc(-c2nnc(-c3cn(-c4ccccc4)nc3-c3ccccc3)o2)cc1 | 1.5 µM
Fc1ccc(-c2nn(-c3ccccc3)cc2-c2nnc(-c3ccncc3)o2)cc1 | 2.3 µM
Clc1ccc(-c2nn(-c3ccccc3)cc2-c2nnc(-c3ccncc3)o2)cc1 | 4.4 µM
c1ccc(-c2nn(-c3ccccc3)cc2-c2nnc(-c3ccncc3)o2)cc1 | 11.1 µM
Fc1ccc(-c2nn(-c3ccccc3)cc2-c2nnc(-c3ccccc3)o2)cc1 | 6.5 µM
O=[N+]([O-])c1ccc(-c2nn(-c3ccccc3)cc2-c2nnc(-c3ccc(Cl)cc3)o2)cc1 | 1.2 µM
COc1ccc(-c2nn(-c3ccccc3)cc2-c2nnc(-c3ccncc3)o2)cc1 | 42 µM
Clc1ccc(-c2nn(-c3ccccc3)cc2-c2nnc(-c3ccccc3)o2)cc1 | 4.7 µM
Fc1ccc(-c2nn(-c3ccccc3)cc2-c2nnc(-c3ccc(Cl)cc3)o2)cc1 | 5.5 µM
Clc1ccc(-c2nnc(-c3cn(-c4ccccc4)nc3-c3ccc(Cl)cc3)o2)cc1 | 8.7 µM
Cc1ccc(-c2nn(-c3ccccc3)cc2-c2nnc(-c3ccccc3)o2)cc1 | 25 µM
O=[N+]([O-])c1ccc(-c2nn(-c3ccccc3)cc2-c2nnc(-c3ccccc3)o2)cc1 | 0.31 µM
Cc1ccc(-c2nn(-c3ccccc3)cc2-c2nnc(-c3ccc(Cl)cc3)o2)cc1 | 58 µM
COc1ccc(-c2nn(-c3ccccc3)cc2-c2nnc(-c3ccccc3)o2)cc1 | > 100 µM
Brc1ccc(-c2nn(-c3ccccc3)cc2-c2nnc(-c3ccncc3)o2)cc1 | 39 µM

System: not listed separately
Assay: Selectivity index, ratio of IC50 for ovine COX1 to IC50 for human recombinant COX2
Conditions: not given
Outline: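 Fluorescent screening kit with ovine COX-1 or human recombinant COX-2, heme and ADHP substrate in 0.1 M Tris-HCl pH 8.0 with 5 mM EDTA and 2 mM phenol. Compounds in DMSO tested at 0.01-100, 5 min at 37 °C. Arachidonic acid added; reaction stopped with HCl after 2 min. Resorufin read at ex 535/em 590 nm. IC50 from triplicate concentration-inhibition curves; SI = COX-1 IC50/COX-2 IC50.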

Compound | Ratio IC50
COc1ccc(-c2nn(-c3ccccc3)cc2-c2nnc(-c3ccc(Cl)cc3)o2)cc1 | > 1.5
Brc1ccc(-c2nn(-c3ccccc3)cc2-c2nnc(-c3ccccc3)o2)cc1 | > 1
O=[N+]([O-])c1ccc(-c2nn(-c3ccccc3)cc2-c2nnc(-c3ccncc3)o2)cc1 | > 200
Cc1ccc(-c2nn(-c3ccccc3)cc2-c2nnc(-c3ccncc3)o2)cc1 | > 1.9
Clc1ccc(-c2nnc(-c3cn(-c4ccccc4)nc3-c3ccccc3)o2)cc1 | > 2.6
Clc1ccc(-c2nnc(-c3cn(-c4ccccc4)nc3-c3ccc(Br)cc3)o2)cc1 | > 2
c1ccc(-c2nnc(-c3cn(-c4ccccc4)nc3-c3ccccc3)o2)cc1 | > 67
Fc1ccc(-c2nn(-c3ccccc3)cc2-c2nnc(-c3ccncc3)o2)cc1 | > 43
Clc1ccc(-c2nn(-c3ccccc3)cc2-c2nnc(-c3ccncc3)o2)cc1 | > 23
c1ccc(-c2nn(-c3ccccc3)cc2-c2nnc(-c3ccncc3)o2)cc1 | > 9
Fc1ccc(-c2nn(-c3ccccc3)cc2-c2nnc(-c3ccccc3)o2)cc1 | > 15.4
O=[N+]([O-])c1ccc(-c2nn(-c3ccccc3)cc2-c2nnc(-c3ccc(Cl)cc3)o2)cc1 | > 83.3
COc1ccc(-c2nn(-c3ccccc3)cc2-c2nnc(-c3ccncc3)o2)cc1 | > 2.4
Clc1ccc(-c2nn(-c3ccccc3)cc2-c2nnc(-c3ccccc3)o2)cc1 | > 21
Fc1ccc(-c2nn(-c3ccccc3)cc2-c2nnc(-c3ccc(Cl)cc3)o2)cc1 | > 18.2
Clc1ccc(-c2nnc(-c3cn(-c4ccccc4)nc3-c3ccc(Cl)cc3)o2)cc1 | > 11.5
Cc1ccc(-c2nn(-c3ccccc3)cc2-c2nnc(-c3ccccc3)o2)cc1 | > 4
O=[N+]([O-])c1ccc(-c2nn(-c3ccccc3)cc2-c2nnc(-c3ccccc3)o2)cc1 | > 222
Cc1ccc(-c2nn(-c3ccccc3)cc2-c2nnc(-c3ccc(Cl)cc3)o2)cc1 | > 1.7
COc1ccc(-c2nn(-c3ccccc3)cc2-c2nnc(-c3ccccc3)o2)cc1 | > 1
Brc1ccc(-c2nn(-c3ccccc3)cc2-c2nnc(-c3ccncc3)o2)cc1 | > 2.6

System: Rattus norvegicus
Assay: Antiinflammatory activity in po dosed albino rat assessed as inhibition of carrageenan-induced paw edema administered 1 hr prior challenge measured 2 hrs post challenge
Type: functional
Conditions: not given
Outline: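 Male Charles Foster albino rats, 150-200 g, n = 6 per group. Compounds suspended in 0.5% methyl cellulose, given orally at 50, 100 and 200 mg/kg; reference drugs at 25, 50 and 100 mg/kg. 1 h later, 0.2 mL of 1% carrageenan in 0.9% NaCl injected into the right hind paw.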

Compound | ED50
O=[N+]([O-])c1ccc(-c2nn(-c3ccccc3)cc2-c2nnc(-c3ccncc3)o2)cc1 | 72.6 mg/kg
c1ccc(-c2nnc(-c3cn(-c4ccccc4)nc3-c3ccccc3)o2)cc1 | 125 mg/kg
Fc1ccc(-c2nn(-c3ccccc3)cc2-c2nnc(-c3ccncc3)o2)cc1 | 123 mg/kg
Clc1ccc(-c2nn(-c3ccccc3)cc2-c2nnc(-c3ccncc3)o2)cc1 | 167 mg/kg
O=C(O)Cc1ccccc1Nc1c(Cl)cccc1Cl [DICLOFENAC] | 110 mg/kg
Fc1ccc(-c2nn(-c3ccccc3)cc2-c2nnc(-c3ccccc3)o2)cc1 | 175 mg/kg
O=[N+]([O-])c1ccc(-c2nn(-c3ccccc3)cc2-c2nnc(-c3ccc(Cl)cc3)o2)cc1 | 167 mg/kg
Cc1ccc(-c2cc(C(F)(F)F)nn2-c2ccc(S(N)(=O)=O)cc2)cc1 [CELECOXIB] | 81.7 mg/kg
Clc1ccc(-c2nn(-c3ccccc3)cc2-c2nnc(-c3ccccc3)o2)cc1 | 171 mg/kg
Fc1ccc(-c2nn(-c3ccccc3)cc2-c2nnc(-c3ccc(Cl)cc3)o2)cc1 | 182 mg/kg
Clc1ccc(-c2nnc(-c3cn(-c4ccccc4)nc3-c3ccc(Cl)cc3)o2)cc1 | 199 mg/kg
O=[N+]([O-])c1ccc(-c2nn(-c3ccccc3)cc2-c2nnc(-c3ccccc3)o2)cc1 | 74.3 mg/kg

System: Rattus norvegicus
Assay: Ulcerogenic activity in po dosed albino rat at 200 mg/kg, po administered intragastrically measured after 3 hrs
Type: toxicity, organism-based
Set-up: dose 200 mg/kg, route oral
Conditions: in vivo
Outline: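 Rats of 180-200 g, 6 per group, fasted 24 h, dosed intragastrically at 200 mg/kg. Killed 3 h later; stomachs opened along the lesser curvature. Each hemorrhagic lesion measured along its maximum length and ranked. Lesion lengths summed to give the ulcer index, reported as mean ± SEM.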

Compound | Activity
CC(=O)Oc1ccccc1C(=O)O [ASPIRIN] | Toxic
O=[N+]([O-])c1ccc(-c2nn(-c3ccccc3)cc2-c2nnc(-c3ccccc3)o2)cc1 | Non-toxic

System: Mus musculus
Assay: Analgesic activity in mouse assessed as inhibition of acetic acid-induced writhing at 200 mg/kg, po administered 60 mins prior challenge measured for 5 to 10 mins post acetic acid challenge relative to control
Type: functional
Conditions: not given
Outline: (§1)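 Groups of 6 mice given saline, test compound (200 mg/kg) or aspirin (100 mg/kg) orally. 60 min later, 0.6% acetic acid injected i.p. Writhes per mouse counted between 5 and 10 min after injection. Percent inhibition of writhes calculated against the saline control group.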

Compound | inhibition in vivo at 200 mg/kg
O=[N+]([O-])c1ccc(-c2nn(-c3ccccc3)cc2-c2nnc(-c3ccccc3)o2)cc1 | 67.3%

System: Mus musculus
Assay: Analgesic activity in mouse assessed as inhibition of acetic acid-induced writhing at 100 mg/kg, po administered 60 mins prior challenge measured for 5 to 10 mins post acetic acid challenge relative to control
Type: functional
Conditions: not given
Outline: as §1

Compound | inhibition in vivo at 100 mg/kg
CC(=O)Oc1ccccc1C(=O)O [ASPIRIN] | 72.2%
